Compound activity: PubChem, several laboratories
Shown are actives, neighbours in structure and some others; about 2% of the full set was active somewhere.
Lipid droplet: inhibitors of hepatocyte lipid droplet formation, primary screen, imaging, high-throughput imaging, BODIPY stain; AML12 mouse hepatocytes, oleate lipid droplets; inhibition, % at 6.5 µM; hit rate 0.4% among 240,000; AID 1656, 2009;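 active = lipid droplet intensity inhibited by at least 50%, with more than 500 cells counted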
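Assay system: AML12 hepatocytes (mouse); Probe or stimulus: oleic acid at 100 µM to induce lipid droplet formation; Dosing: compound at 6.5 µM only; Schedule: compound with oleate, overnight; Detection: fluorescence imaging, 20x objective, two fields per well; Measure: % inhibition of lipid droplet signal.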
TbHK1 inh: Trypanosoma brucei hexokinase 1 inhibitors, primary screen, biochemical, G6PDH-coupled NADH absorbance, MLSCN library | hexokinase 1 [Trypanosoma brucei] | recombinant TbHK1, G6PDH-coupled NADH A340 | inhibition, % at 10 µM | hit rate 0.11% among 220,000;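 active = inhibition of 50% or more in the single-dose primary screen; inactive = inhibition below 50%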
TNF necrop inh: inhibitors of TNF-alpha triggered necroptosis, primary screen, cell-based, Jurkat FADD-/-, single concentration | hit rate 0.068% among 220,000 | AID 463075, 2010 | activation (protection from cell death), % at 10 µM | Jurkat FADD-/- TNF necroptosis rescue, ATP luminescence, 24 h; 0 = TNF only, 100 = no-TNF cells;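 active = activation, meaning protection from cell death, of at least 50% relative to plate controls; inactive = activation below 50%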;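 note: necroptosis triggered by 40 ng/mL TNF-alpha added together with compound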
L929 necroptosis: inhibitors of zVAD-triggered necroptosis, primary screen, L929 cells; L929 zVAD necroptosis rescue, ATP luminescence, 24 h; with zVAD 60 µM; viability rescue, % at 10 µM; hit rate 0.38% among 220,000; AID 1377, 2008;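 active = activation, scaled between plate controls, above about 75%, limit read from the data; inactive = activation under that limit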
PfM18AAP inh-1: PfM18AAP inhibitors, malaria aminopeptidase, primary screen, biochemical, QFRET, recombinant enzyme. inhibition, % at 7.35 µM. hit rate 1.2% among 290,000. H-Glu-NHMec fluorogenic cleavage;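 active = inhibition above the campaign mean inhibition over all tested compounds plus 3 SD, cut at about 28% in these data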
RBBP9 inhibitor: human RBBP9 inhibitors, primary screen, biochemical, fluorescence polarization, FP-Rh probe, HTS; Serine hydrolase RBBP9 (Homo sapiens), O75884; recombinant RBBP9; inhibition, % at 7.94 µM; hit rate 0.2% among 220,000;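 active = inhibition above the campaign mean of all tested compounds plus 3 SD, cut at about 14% in these data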
Target sequence (O75884 whole entry, looked up): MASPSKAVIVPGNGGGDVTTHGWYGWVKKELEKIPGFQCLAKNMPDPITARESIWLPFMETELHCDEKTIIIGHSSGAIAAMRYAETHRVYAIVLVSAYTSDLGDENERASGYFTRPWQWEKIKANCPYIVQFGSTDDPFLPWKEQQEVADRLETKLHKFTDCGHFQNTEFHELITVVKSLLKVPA
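System: RBBP9 protein | Quantity: 2.5 µM RBBP9 dispensing solution, before mixing | Reagent: FP-Rh probe, 375 nM dispensing solution | Timing: Enzyme-compound preincubation 30 min, then probe labeling 45 min, 25 °C | Measured by: Fluorescence polarization | Read-out: % inhibition | Replication: One well per compound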
PfM18AAP inh-2: PfM18AAP inhibitors, malaria aminopeptidase, confirmation, biochemical, QFRET, recombinant enzyme, triplicate. hit rate 28% among 2,400. shares compounds with PfM18AAP inh-1. H-Glu-NHMec fluorogenic cleavage. inhibition, % at 7.35 µM;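 active = mean inhibition over replicate wells above the hit cutoff set for the earlier primary screen, cut at about 29% in these data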
CTSL1 confirm: cathepsin L1 inhibitors, retest, confirmation, counter-screen for PFM18AAP inhibitor project, biochemical, QFRET, triplicate | purified cathepsin L1, Z-Leu-Arg-MCA fluorescence | AID 2178, 2009 | 2,400 tested, under 10 active | shares compounds with PfM18AAP inh-1 | inhibition, % at 5.96 µM;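 active = average inhibition across replicates above the hit cutoff set in the earlier primary screen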
Target sequence (P07711 whole entry, looked up): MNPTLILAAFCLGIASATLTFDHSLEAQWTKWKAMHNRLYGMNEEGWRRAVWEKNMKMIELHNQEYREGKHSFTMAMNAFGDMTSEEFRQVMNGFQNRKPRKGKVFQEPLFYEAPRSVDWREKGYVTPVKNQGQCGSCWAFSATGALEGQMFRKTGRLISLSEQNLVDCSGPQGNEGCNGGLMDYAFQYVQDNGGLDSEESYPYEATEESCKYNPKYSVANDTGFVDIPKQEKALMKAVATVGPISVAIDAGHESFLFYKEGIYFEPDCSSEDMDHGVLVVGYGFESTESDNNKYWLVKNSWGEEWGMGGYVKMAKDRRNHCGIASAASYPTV
Large screens that a line does not name were inactive (follow-up assays come after a bar, where shown).

O=C(N/N=C/c1ccc(O)c(O)c1)N/N=C/c1ccc(O)c(O)c1	PfM18AAP inh-1 79.7 (no result: TbHK1 inh, TNF necrop inh, L929 necroptosis, RBBP9 inhibitor) | PfM18AAP inh-2 64.0 | CTSL1 confirm inactive
O=C(CCCSc1ccccc1)Nc1nc(-c2ccco2)c(-c2ccco2)s1	none
COc1ccc(S(=O)(=O)N(C(=O)C(C)C)c2ccc3oc(=O)sc3c2)cc1	none
O=C(c1ccc(Cn2c(=S)[nH]c3ccc(N4CCOCC4)cc3c2=O)cc1)N1CCC(N2CCCCC2)CC1	none
O=C(NNc1nc2ccccc2s1)Nc1ccc(Cl)c(Cl)c1	PfM18AAP inh-1 60 | PfM18AAP inh-2 49 | CTSL1 confirm inactive
CC1CC(=O)C=C(O)C1C(=O)OC(C)(C)C (stereo unspecified)	none
CCOC(=O)Cc1csc(NC(=O)Cn2c(=O)oc3ccccc32)n1	none
COC(=O)c1cccc(Nc2ccc([N+](=O)[O-])cn2)c1	none
O=c1c(Cc2ccc(Cl)cc2Cl)c(O)ccn1CCCN1CCOCC1	none
O=C(CSc1ncn[nH]1)c1cccc([N+](=O)[O-])c1	PfM18AAP inh-1 43 | PfM18AAP inh-2 38 | CTSL1 confirm inactive
CN1C(=O)CS(=O)c2ccc(C(=O)NC3CC3)cc21 (stereo unspecified)	PfM18AAP inh-1 44 (no result: Lipid droplet) | PfM18AAP inh-2 inactive | CTSL1 confirm inactive
O=C1N/C(=N\N=C\c2ccc3ncccc3c2)SC1Cc1ccc(SC(F)F)cc1 (stereo unspecified)	none
Cn1cccc1Cc1nnc(SCC(=O)Nc2ccc3c(c2)OCO3)n1CCc1ccccc1	none
CC1CN(S(=O)(=O)c2ccc(CN3C(=O)c4cccnc4C3=O)s2)c2ccccc2O1 (stereo unspecified)	none (no result: TbHK1 inh, TNF necrop inh, L929 necroptosis, RBBP9 inhibitor)
COc1cc2[nH]c(=S)nc(NCCc3ccc(C)cc3)c2cc1OC	none
CCOC(=O)c1cc(C)n(-c2ccccc2)c1C	none
O=C(NNc1ccc(-c2csnn2)cc1)c1ccccc1C(F)(F)F	PfM18AAP inh-1 40 | PfM18AAP inh-2 inactive | CTSL1 confirm inactive
CN1/C(=C\C(=O)CSc2ncn[nH]2)C(C)(C)c2ccccc21	PfM18AAP inh-1 66 | PfM18AAP inh-2 inactive | CTSL1 confirm inactive
O=C(Nc1cccc(C(F)(F)F)c1)c1cc2ncc(Br)cn2n1	none
COc1cc(/C=C/C(=O)Nc2nnc(CC(C)(C)C)s2)cc(OC)c1OC	PfM18AAP inh-1 34.3 | PfM18AAP inh-2 inactive | CTSL1 confirm inactive
Cc1cc(C(=O)CSc2nc(N)cc(N)n2)c(C)n1C1CC1	PfM18AAP inh-1 36 | PfM18AAP inh-2 inactive | CTSL1 confirm inactive
COc1ccc(NC(=O)CCCn2cc([N+](=O)[O-])cn2)cc1	none
O=C1CC(N2CCN(c3ccc(O)cc3)CC2)C(=O)N1c1ccc2c(c1)OCO2 (stereo unspecified)	PfM18AAP inh-1 32 | PfM18AAP inh-2 inactive | CTSL1 confirm inactive
Cc1cccc2sc(NNC(=O)C3COc4ccccc4O3)nc12 (stereo unspecified)	PfM18AAP inh-1 36.4 | PfM18AAP inh-2 inactive | CTSL1 confirm inactive
Cc1[nH]c(=S)c(C#N)c(-c2ccco2)c1C(=O)N(C)C	PfM18AAP inh-1 51.4 | PfM18AAP inh-2 28.6 | CTSL1 confirm inactive
O=C(CC(=O)N/N=C/c1ccc(O)cc1)N/N=C/c1ccc(O)cc1	none
CCC(=O)Nc1ccc(C(=O)CSc2nc3ccccc3[nH]2)cc1	none (no result: L929 necroptosis)
Oc1ccc(C2=Nn3c(nnc3-c3ccco3)SC2)cc1O	PfM18AAP inh-1 75 | PfM18AAP inh-2 60 | CTSL1 confirm inactive
COc1ccc(C(=O)NC(=O)COC(=O)c2ccc3ncsc3c2)cc1	none
CSC1=NSC2=NC(=O)/C(=C\c3coc4ccccc4c3=O)C(=N)N12	none
Cc1cc(C(=O)CSc2nc(N)cc(N)n2)c(C)n1-c1cccc(F)c1	PfM18AAP inh-1 34 | PfM18AAP inh-2 inactive | CTSL1 confirm inactive
O=C(CSc1ncn[nH]1)c1ccccc1	PfM18AAP inh-1 42 (no result: Lipid droplet) | PfM18AAP inh-2 53 | CTSL1 confirm inactive
